Results reported in ChEMBL document CHEMBL1152997, “Prevalence of and molecular basis for tuberculosis drug resistance in the Republic of Georgia: validation of a QIAplex system for detection of drug resistance-related mutations” (2008).

Legend:
Type in all cases: functional
[1] = tested on: Mycobacterium tuberculosis; assay: Antimycobacterial activity against Mycobacterium tuberculosis clinical isolates from tuberculosis patient assessed as percent sensitive isolates at 2 ug/ml by absolute-concentration method
Summary of the method: (§1)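 Consecutive clinical M. tuberculosis isolates (196), Tbilisi, Jan–Mar 2006, primary culture on Lowenstein-Jensen medium. Suspension adjusted to 1 McFarland in sterile saline. 0.2 ml was plated onto drug-containing solid medium: a 10-fold dilution series for the 2, 4 and 40 µg/ml media, and a 100-fold dilution for the 0.2 µg/ml medium. Incubation at 37°C, 5–10% CO2, 28 days.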

[2] = tested on: Mycobacterium tuberculosis; assay: Antimycobacterial activity against Mycobacterium tuberculosis clinical isolates from tuberculosis patient assessed as percent specific isolates at 2 ug/ml by absolute-concentration method
[3] = tested on: Mycobacterium tuberculosis; assay: Antimycobacterial activity against Mycobacterium tuberculosis clinical isolates from tuberculosis patient assessed as percent sensitive isolates at 0.2 ug/ml by absolute-concentration method; summary of the method: as §1
[4] = tested on: Mycobacterium tuberculosis; assay: Antimycobacterial activity against Mycobacterium tuberculosis clinical isolates from tuberculosis patient assessed as percent specific isolates at 0.2 ug/ml by absolute-concentration method
[5] = tested on: Mycobacterium tuberculosis; assay: Antimycobacterial activity against Mycobacterium tuberculosis clinical isolates from tuberculosis patient assessed as percent specific isolates at 40 ug/ml by absolute-concentration method
[6] = tested on: Mycobacterium tuberculosis; assay: Antimycobacterial activity against Mycobacterium tuberculosis clinical isolates from tuberculosis patient assessed as percent sensitive isolates at 40 ug/ml by absolute-concentration method; summary of the method: as §1
[7] = tested on: Mycobacterium tuberculosis; assay: Antimycobacterial activity against Mycobacterium tuberculosis clinical isolates from tuberculosis patient assessed as percent sensitive isolates at 4 ug/ml by absolute-concentration method; summary of the method: as §1
[8] = tested on: Mycobacterium tuberculosis; assay: Antimycobacterial activity against Mycobacterium tuberculosis clinical isolates from tuberculosis patient assessed as percent specific isolates at 4 ug/ml by absolute-concentration method

## CC[C@@H](CO)NCCN[C@@H](CC)CO [ETHAMBUTOL]
[1]
  Activity: 50%
[2]
  Activity: 98.9%

## NNC(=O)c1ccncc1 [ISONIAZID]
[3]
  Activity: 85.4%
[4]
  Activity: 96.1%

## CO[C@H]1/C=C/O[C@@]2(C)Oc3c(C)c(O)c4c(O)c(c(/C=N/N5CCN(C)CC5)c(O)c4c3C2=O)NC(=O)/C(C)=C\C=C\[C@H](C)[C@H](O)[C@@H](C)[C@@H](O)[C@@H](C)[C@H](OC(C)=O)[C@@H]1C [RIFAMPIN]
[5]
  Activity: 99.4%
[6]
  Activity: 94.5%

## CN[C@@H]1[C@H](O[C@H]2[C@H](O[C@H]3[C@H](O)[C@@H](O)[C@H](N=C(N)N)[C@@H](O)[C@@H]3N=C(N)N)O[C@@H](C)[C@]2(O)C=O)O[C@@H](CO)[C@H](O)[C@H]1O [STREPTOMYCIN]
[7]
  Activity: 69.6%
[8]
  Activity: 99.2%
